From ChEMBL document CHEMBL1136049, “Synthesis of syn- and anti-1-amino-3-[18F]fluoromethyl-cyclobutane-1-carboxylic acid (FMACBC), potential PET ligands for tumor detection” (J Med Chem, 2002) come the findings set out here.

Series [1] is filed under the species Rattus norvegicus. As to the kind of experiment: Radioactivity distribution in heart of normal fischer rat after injection of syn-[18F]-FMACBC after 5 min. It counts as ADME, organism-based. The settings on record: in vivo. In a few lines: (§1)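 Male Fischer 344 rats (200–250 g), normal, fed ad libitum, given ~85 μCi of 18F tracer in 0.3 mL sterile water IV through a tail vein catheter. Anesthesia was ketamine:xylazine IM. Groups of four were killed at 5, 30, 60 and 120 min. Tissues were weighed and gamma-counted against dose standards, decay-corrected, and expressed as mean % injected dose per gram.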

The species named for series [2] is Rattus norvegicus. As to the kind of experiment: Radioactivity distribution in kidney of tumor-bearing fischer rat after injection of anti-[18F]FMACBC after 120 min. The conditions noted are these: in vivo, 2 h. Format: ADME, organism-based. In a few lines: (§2)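 Male Fischer 344 rats carrying intracranial rat 9L gliosarcoma, made by stereotaxic injection of 4 × 10^4 cells 17–19 days before. Awake restrained rats received ~35 μCi of 18F tracer in 0.3 mL sterile water IV by tail vein and were killed at 5, 60 or 120 min, n = 3–5. Tissues were weighed, gamma-counted, decay-corrected and expressed as % injected dose per gram.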

Series [3] is filed under the species Rattus norvegicus. As to the kind of experiment: Radioactivity distribution in muscle of normal fischer rat after injection of syn-[18F]-FMACBC after 60 min. The conditions noted are these: in vivo, 1 h. Format: ADME, organism-based, Muscle tissue. In a few lines:
(§3)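 Normal male Fischer 344 rats (200–250 g) were anesthetised with ketamine:xylazine i.m. and given about 85 μCi tracer in 0.3 mL sterile water via a tail vein catheter. Groups of four were killed at 5, 30, 60 and 120 min. Selected tissues were weighed and gamma counted with dose standards, decay-corrected, and expressed as mean %ID/g.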

For series [4], the species on record is Rattus norvegicus. As to the kind of experiment: Radioactivity distribution in spleen of normal fischer rat after injection of anti-[18F]FMACBC after 120 min. The settings on record: in vivo, 2 h. Format: ADME, organism-based. Put shortly:
as §3

The species entered for series [5] is Rattus norvegicus. As to the kind of experiment: Radioactivity distribution in spleen of normal fischer rat after injection of anti-[18F]FMACBC after 60 min. Format: ADME, organism-based. The conditions noted are these: in vivo, 1 h. Put shortly: as §3
The species named for series [6] is Rattus norvegicus. As to the kind of experiment: Radioactivity distribution in spleen of normal fischer rat after injection of syn-[18F]-FMACBC after 60 min. Format: ADME, organism-based. The settings on record: in vivo, 1 h. In a few lines:
as §3

The species named for series [7] is Rattus norvegicus. As to the kind of experiment: Radioactivity distribution in pancreas of tumor-bearing fischer rat after injection of anti-[18F]FMACBC after 120 min. Format: ADME, organism-based. The settings on record: in vivo, 2 h. Put shortly:
(§4)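 Male Fischer 344 rats with intracranial 9L gliosarcoma (4 × 10^4 cells stereotaxically implanted; used 17–19 days after implantation). About 35 μCi tracer in 0.3 mL sterile water was given by tail vein to awake, restrained rats. Rats were killed at 5, 60 or 120 min. Tissues, tumor and contralateral brain were weighed and gamma counted, decay-corrected, and expressed as %ID/g; n = 3–5 per time point.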

The species entered for series [8] is Rattus norvegicus. As to the kind of experiment: Radioactivity distribution in pancreas of tumor-bearing fischer rat after injection of anti-[18F]FMACBC after 60 min. It counts as ADME, organism-based. The settings on record: in vivo, 1 h. In a few lines:
as §4

The species entered for series [9] is Rattus norvegicus. As to the kind of experiment: Radioactivity distribution in pancreas of tumor-bearing fischer rat after injection of syn-[18F]-FMACBC after 5 min. It counts as ADME, organism-based. The conditions noted are these: in vivo. In a few lines: as §4
Series [10] is filed under the species Rattus norvegicus. As to the kind of experiment: Radioactivity distribution in lung of tumor-bearing fischer rat after injection of syn-[18F]-FMACBC after 120 min. Format: ADME, organism-based. The conditions noted are these: in vivo, 2 h. Put shortly:
as §4

The species named for series [11] is Rattus norvegicus. As to the kind of experiment: Radioactivity distribution in lungs of normal fischer rat after injection of syn-[18F]-FMACBC after 30 min. It counts as ADME, organism-based, Lung. The settings on record: in vivo, 0.5 h. Put shortly:
as §3

The species named for series [12] is Rattus norvegicus. As to the kind of experiment: Radioactivity distribution in lungs of normal fischer rat after injection of syn-[18F]-FMACBC after 5 min. It counts as ADME, organism-based, Lung. The settings on record: in vivo. In a few lines:
as §3

The species named for series [13] is Rattus norvegicus. As to the kind of experiment: Radioactivity distribution in pancreas of tumor-bearing fischer rat after injection of syn-[18F]-FMACBC after 60 min. Format: ADME, organism-based. The settings on record: in vivo, 1 h. In a few lines:
as §4

The species entered for series [14] is Rattus norvegicus. As to the kind of experiment: Radioactivity distribution in testis of tumor-bearing fischer rat after injection of anti-[18F]FMACBC after 60 min. It counts as ADME, organism-based. The settings on record: in vivo, 1 h. In a few lines: as §4
Series [15] is filed under the species Rattus norvegicus. As to the kind of experiment: Radioactivity distribution in kidney of tumor-bearing fischer rat after injection of anti-[18F]FMACBC after 5 min. Format: ADME, organism-based. The conditions noted are these: in vivo. Put shortly:
as §2

The species entered for series [16] is Rattus norvegicus. As to the kind of experiment: Radioactivity distribution in bone of tumor-bearing fischer rat after injection of syn-[18F]-FMACBC after 5 min. It counts as ADME, organism-based, Bone element. The settings on record: in vivo. In a few lines:
as §2

Series [17] is filed under the species Rattus norvegicus. As to the kind of experiment: Radioactivity distribution in heart of tumor-bearing fischer rat after injection of anti-[18F]FMACBC after 5 min. Format: ADME, organism-based. The settings on record: in vivo. Put shortly:
as §2

Series [18] is filed under the species Rattus norvegicus. As to the kind of experiment: Radioactivity distribution in liver of normal fischer rat after injection of syn-[18F]-FMACBC after 5 min. Format: ADME, organism-based. The conditions noted are these: in vivo. Put shortly:
as §1

Consider `N[C@]1(C(=O)O)C[C@@H](CF)C1`, for which the ID/g in series [1] is listed as 0.63%; in series [2] it was 0.79%; in [3], 0.61%; in series [4], 0.47%; in [5] it was 0.48%; in series [6], 0.54%. Besides, the ID/g is on record as 2.17% in series [7]; 2.48% in series [8]; 3.19% in [9]; 0.26% in series [10]; 0.46% in series [11]; 0.75% in [12]. Also, the ID/g in series [13] is 2.08%; in series [14], 0.26%; in series [15], 0.96%; in series [16] it was 0.26%; in series [17], 0.58%; in [18], 0.66%.
